How the values were obtained:
[1] = folding enthalpy; higher = less favourable; fluorescence melt of hairpins on a sequencing array, two-state fit; details: sodium 0.088 M
Summary of the method: (§1)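 Cy3 fluorescence of library hairpins on a sequenced MiSeq flow cell, with annealed Cy3 and quencher oligos, was imaged in 50 mM Na-HEPES pH 8.0, 25 mM NaCl in 2.5 °C steps up to 60 °C. Signals were normalised to pre-quench Cy3 and to control variants. Melting temperature and folding enthalpy came from bootstrapped two-state fits, inverse-variance combined over four replicates. Fitted temperatures were raised by 9.35 °C to match UV melts.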

[2] = melting temperature; fluorescence melt of hairpins on a sequencing array, two-state fit, raised by 9.35 °C to match UV melts; details: sodium 0.088 M
Summary of the method: as §1

Row | Sequence | folding enthalpy [1] | Tm [2]
1 | CGTACGGAAACGTGACG ((((((....))).))) | -25.9 kcal/mol | 41.1 °C
2 | GATCGGCAGCCCGATC ((((((....)))))) | -36.1 kcal/mol | 54.9 °C
3 | GATCGATATCTCGATC ((((((....)))))) | -36 kcal/mol | 51 °C
4 | GCCATAGGAAACTATGAC (.(((((....))))).) | -18.2 kcal/mol | 34.1 °C
5 | GTATAAGGAAACTTGTAC (((.(((....))).))) | -17.1 kcal/mol | 31.5 °C
6 | GTGGGTGGAAACGCCTAC ((.((.(....).)).)) | -25.3 kcal/mol | 41.9 °C
7 | GGAAGTGGAAACACTTCC (((((((....))))))) | -54 kcal/mol | 61 °C
8 | GGAGTCGAAAGACCATCC ((((((....)))..))) | -11.2 kcal/mol | 29.5 °C
9 | GATCAGGCTCTGATC ((((((...)))))) | -35.2 kcal/mol | 49.1 °C
10 | GATCCGGGTTCGGATC ((((((....)))))) | -44.7 kcal/mol | 58.5 °C
11 | GTCTAACGAAAGTTGAC (((.(((....)))))) | -24.9 kcal/mol | 43.6 °C
12 | GGCGATACGAAAGTAGCC (((..(((....)))))) | -23.3 kcal/mol | 49.5 °C
13 | GGGTGCGGAAACACACCC (((((.(....).))))) | -37.6 kcal/mol | 54.8 °C
14 | GCTCTTACGAAAGTAAGC (((..(((....)))))) | -9.83 kcal/mol | 34.7 °C
15 | ATCCTGAAAAGGAT (((((....))))) | -18.9 kcal/mol | 45.2 °C
16 | GTCCGACGAAAGTCTGAC (((.(((....))).))) | -27.1 kcal/mol | 49.1 °C
17 | GACATCCGAAAGGACGTC (((.(((....))).))) | -37 kcal/mol | 49 °C
18 | GTCTGTCGAAAGACCGAC (((.(((....))).))) | -27.8 kcal/mol | 47.7 °C
19 | GGTGGTCCGAAAGGAACC (((..(((....)))))) | -14.1 kcal/mol | 48.9 °C
20 | GGCGGTGGAAACACCACC ((.((((....)))).)) | -27.5 kcal/mol | 53 °C
21 | GCACTTGGAAACAAATGC (((.(((....))).))) | -24.8 kcal/mol | 35.4 °C
22 | GGTCTTGGAAACGAGACC (((((.(....).))))) | -37.6 kcal/mol | 51.9 °C
23 | GATCATGGGGATGATC ((((((....)))))) | -29.2 kcal/mol | 46.5 °C

Row | Sequence | folding enthalpy [1] | Tm [2]
24 | GATCGGGCCCCGATC ((((((...)))))) | -44.1 kcal/mol | 57.5 °C
25 | GCGAGCGCTCGC ((((....)))) | -46.8 kcal/mol | 65 °C
26 | GTCGAACGAAAGTTTGAC (((.(((....))).))) | -42.2 kcal/mol | 54.5 °C
27 | GATCTCAACGAGATC ((((((...)))))) | -35.5 kcal/mol | 55.8 °C
28 | GCGAGGCGAAAGCAGCGC (((..((....))..))) | -29.9 kcal/mol | 68.9 °C
29 | GCTAGCCGAAAGGCAAGC (((.(((....))).))) | -27 kcal/mol | 60 °C
30 | GATTCTGGAAACAGGATC (((.(((....))).))) | -37.1 kcal/mol | 42.7 °C
31 | GATCTGTCGGCAGATC ((((((....)))))) | -45.6 kcal/mol | 51.1 °C
32 | GAGCTGGGAAACCGGTTC ((.(.((....)).).)) | -23.3 kcal/mol | 35.7 °C
33 | GCCATGCGAAAGCAATGC ((..(((....)))..)) | -12.6 kcal/mol | 41.3 °C
34 | GCCTCTGGAAACAGAGAC (.(((((....))))).) | -18.7 kcal/mol | 40.1 °C
35 | GGCAATCCGAAAGGAGCC (((..(((....)))))) | -23.4 kcal/mol | 46.9 °C
36 | GCACACGAAAGTGTTGC ((((((....))).))) | -32.5 kcal/mol | 53.8 °C
37 | GATCGCGAAAGCGATATC ((((((....)))..))) | -11.8 kcal/mol | 59.2 °C
38 | GATCGAACGGTCGATC ((((((....)))))) | -51.2 kcal/mol | 51.1 °C
39 | GGTTTGGGAAACCAAACC (((((((....))))))) | -40.3 kcal/mol | 64.6 °C
40 | GCACAGCGAAAGCCGGGC ((.(.((....)).).)) | -22.4 kcal/mol | 55.7 °C
41 | GAGATGCCGAAAGGCCTC (((..(((....)))))) | -10.1 kcal/mol | 32.1 °C
42 | GCCATGCGAAAGCACCGC ((..(((....)))..)) | -8.84 kcal/mol | 24.1 °C
43 | GAGTACGAAAGTACCTC ((((((....))).))) | -14.5 kcal/mol | 47 °C
44 | GCCATCGAAAGATCGGC ((((((....))).))) | -24.7 kcal/mol | 48.2 °C
45 | GATCGAGGAAACCCGATC (((((.(....).))))) | -33.1 kcal/mol | 47.8 °C
46 | GATCGTGTGTACGATC ((((((....)))))) | -40.9 kcal/mol | 54.7 °C

Row | Sequence | folding enthalpy [1] | Tm [2]
47 | GGGGTAGGAAACTATCCC (((.(((....))).))) | -38.4 kcal/mol | 48.9 °C
48 | GATCGAAAAATCGATC ((((((....)))))) | -25.5 kcal/mol | 43.9 °C
49 | GTCGGGCGAAAGCCGGAC (((.(((....))).))) | -27.7 kcal/mol | 67.7 °C
50 | GATTCAGGAAACTGAATC (((((((....))))))) | -36.9 kcal/mol | 55.7 °C
51 | GCGTAGCGAAAGCAACGC ((((.((....)).)))) | -21.1 kcal/mol | 66.7 °C
52 | GCGCTGCGAAAGCACGC (((.(((....)))))) | -17.6 kcal/mol | 69.2 °C
53 | GACACGACGAAAGTCGTC (((..(((....)))))) | -6.1 kcal/mol | 34.4 °C
54 | GGTCTCGAAAGAGTCACC ((((((....)))..))) | -14.6 kcal/mol | 31.3 °C
55 | GCTGCGCGAAAGCTCTGC ((.(.((....)).).)) | -18.2 kcal/mol | 42.3 °C
56 | GCAAGCGAAAGCTAATGC ((((((....)))..))) | -15.5 kcal/mol | 39.4 °C
57 | GCTTACGGAAACATAAGC (((((.(....).))))) | -21.6 kcal/mol | 35.1 °C
58 | GTTGCTCGAAAGAGGAAC (((.(((....))).))) | -38.2 kcal/mol | 53.9 °C
59 | GGTCAGGGAAACTTGGCC ((.((.(....).)).)) | -26.1 kcal/mol | 38.2 °C
60 | GTGCCGCGAAAGCGACAC (((.(((....))).))) | -34.4 kcal/mol | 65.7 °C
61 | GCCTATCGAAAGATGGC (((.(((....)))))) | -30.9 kcal/mol | 50.9 °C
62 | GCCGAAGGAAACTTCGAC (.(((((....))))).) | -19.8 kcal/mol | 41 °C
63 | GCCCAGCGAAAGCTTTGC ((..(((....)))..)) | -7.49 kcal/mol | 37.6 °C
64 | GAATCCGAAAGGATTC ((((((....)))))) | -37 kcal/mol | 66.5 °C
65 | GTGGTTCGAAAGAAACAC (((.(((....))).))) | -48.8 kcal/mol | 55.8 °C
66 | GCCGGGCGAAAGCGCTGC ((.(.((....)).).)) | -20.3 kcal/mol | 43 °C
67 | GGTCTCCGAAAGGAACC (((.(((....)))))) | -22.4 kcal/mol | 45.2 °C
68 | GATCTGACTGCAGATC ((((((....)))))) | -23.7 kcal/mol | 47 °C
69 | GGAGCACGAAAGTGTTCC (((.(((....))).))) | -39.8 kcal/mol | 58.8 °C

— the array DNA melting data of Ke et al. (doi:10.1101/2024.01.08.574731)
